Screening data: PubChem BioAssay, The Scripps Research Institute Molecular Screening Center
MsrA act: activators of bovine methionine sulfoxide reductase A. hit rate 0.3% among 360,000. activation, % at 10.6 µM. purified bovine MsrA, absorbance read-out; in the data active = activation above about 7.5%;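 note: 0% = vehicle and 100% = reference activator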
proCasp3 act: activates human procaspase-3; activation, % at 8.5 µM; P42574; recombinant procaspase-3 D3A, Ac-DEVD-pNA absorbance 405 nm; hit rate 0.11% among 330,000; AID 463141;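 active = activation above the mean of all tested compounds plus 3 SD, cut at about 21% in these data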;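 note: 0% = DMSO alone and 100% = DMSO wells spiked with extra 5 µM PC-3 D3A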
Target sequence (P42574 whole entry D9A/D28A/D175A): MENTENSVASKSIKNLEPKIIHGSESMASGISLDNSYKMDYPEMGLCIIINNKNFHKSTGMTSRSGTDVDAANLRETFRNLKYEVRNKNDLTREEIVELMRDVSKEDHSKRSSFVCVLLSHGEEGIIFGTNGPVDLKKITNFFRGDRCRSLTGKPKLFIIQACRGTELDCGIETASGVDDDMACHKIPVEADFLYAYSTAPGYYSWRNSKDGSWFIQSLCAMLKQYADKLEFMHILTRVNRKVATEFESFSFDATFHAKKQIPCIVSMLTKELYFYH
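assay system = Procaspase-3 D3A mutant | signal = absorbance at 405 nm, 0 and 120 min | times = 1 h preincubation plus 2 h reaction at 25 °C | repeats = single replicate | read-out = % activation between DMSO and enzyme-spiked controls | medium = Zinc-free HEPES saline buffer with Triton X-100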
TbMetRS inhib: Trypanosoma brucei MetRS inhibition. purified T. brucei MetRS, ATP depletion, Kinase-Glo luminescence. inhibition, % at 11.9 µM. hit rate 0.4% among 360,000. AID 624268;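 active = inhibition above a per-plate cutoff of the control wells' mean inhibition plus 3 SD, cut at about 5.5% in these data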;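 note: 0% = DMSO wells median and 100% = median of wells with control inhibitor compound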
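assay system = parasite MetRS enzyme | timing = 15 min preincubation, 2 h reaction, all 25 °C | evaluation = percent inhibition relative to median high and low control wells | medium = HEPES buffer containing pyrophosphatase, BSA, spermine, DTT | compound = single dose, 11.9 µM final nominal, 0.9% final DMSO | detection = Kinase-Glo luminescence, ATP depletion format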
procasp7 counter: counter-screen for procaspase-3 activators: activators of human procaspase-7 | P55210 | recombinant procaspase-7, Ac-DEVD-pNA absorbance 405 nm; D23A/D198A/D206A triple mutant, cannot self-cleave; scale: DMSO 0, 5 µM enzyme 100 | activation, % at 8.5 µM | hit rate 0.093% among 330,000 | AID 463210;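 active = percent activation above the screen-wide mean plus 3 SD, cut at about 25% in these data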
Target sequence (P55210 whole entry D23A/D198A/D206A): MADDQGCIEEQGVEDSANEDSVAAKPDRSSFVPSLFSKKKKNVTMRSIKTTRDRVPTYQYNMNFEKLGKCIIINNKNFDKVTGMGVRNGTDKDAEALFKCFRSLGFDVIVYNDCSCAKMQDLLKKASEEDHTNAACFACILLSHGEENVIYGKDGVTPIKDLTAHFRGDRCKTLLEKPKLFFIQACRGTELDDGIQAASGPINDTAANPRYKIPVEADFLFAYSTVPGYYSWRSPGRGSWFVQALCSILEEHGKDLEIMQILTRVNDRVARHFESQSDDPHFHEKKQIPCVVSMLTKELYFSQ
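Assay system – Uncleavable procaspase-7 mutant enzyme · Quantity – 2 µM procaspase-7 mutant as dispensed · Times – 1 h preincubation, 2 h reaction · Dosing – single nominal 8.5 µM compound dose, 0.8% DMSO final · Buffer or medium – Zinc-free 50 mM HEPES buffer, pH 7.4, with NaCl and Triton X-100 · Detection – Epi-absorbance of released pNA at 405 nm, two timepoints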
MsrA inh: inhibits bovine methionine sulfoxide reductase A; purified bovine MsrA, absorbance read-out; inhibition, % at 15.5 µM; hit rate 0.75% among 360,000; in the data active = inhibition above about 4.5%;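 note: 0% = vehicle wells with enzyme and 100% = reference inhibitor wells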
The depositor's hits bear a star; · = not tested or not shown. Shown are actives, neighbours in structure and some others; about 1.5% of the full set was active somewhere.

SMILES	MsrA act	proCasp3 act	TbMetRS inhib	procasp7 counter	MsrA inh
COc1cccc2cc(C(=O)C3=C(O)C(=O)N(CCN(C)C)C3c3ccc(F)cc3)oc12 (centres undefined)	-2.6	-1.8	-0.2	-7.0	2.1
C=CCN1N=C(/C=C/c2ccc(C)cc2)CCC1=O	-9.3	3.3	-1.6	-7.6	4.6*
CCCCCn1cc(CCC(=O)Nc2ccc(Oc3cccnc3)cc2)c2ccccc21	·	·	·	·	0.9
CC(=O)OC(C=C(C)C)C/C(C)=C/COc1c2ccoc2cc2oc(=O)ccc12 (centres undefined)	-8.4	·	-0.9	·	12.5*
O=C(Sc1n[nH]c(=O)[nH]c1=O)c1ccccc1	10.2*	·	-0.5	·	0.8
O=[N+]([O-])c1cc([N+](=O)[O-])c(Oc2ccc(F)cc2)cc1NN1CCCCC1	-1.1	-7.4	-0.3	-2.6	-0.1
CC(=O)c1c(OC(=O)c2ccco2)c2ccccc2n1C	-1.6	-3.5	-0.3	0.6	4.6*
CCn1c2ccccc2c2nc3ccccc3nc21	-2.1	-10.3	-0.5	4.4	·
Clc1cccc(-c2cc3nc4c(c(N5CCOCC5)n3n2)CCCC4)c1	-7.4	-5.0	-0.8	7.1	4.8*
COc1ccc(-c2cc(C(=O)OCC(=O)NC3CC3)c3ccccc3n2)cc1	-5.5	43.7*	0.1	26.1*	0.7
CCCCCC(=O)C(=O)c1ccc(O)cc1O	-3.7	-1.2	-0.4	1.8	4.6*
O=[N+]([O-])c1ccc(C=Nc2ccc(Cl)c([N+](=O)[O-])c2)s1	2.5	·	0.7	·	5.1*
CC1CCN(S(=O)(=O)c2ccc(Cl)cc2Br)CC1	-4.0	6.3	-0.9	-1.4	8.8*
C[C@H]1[C@H](c2ccccc2)Oc2cccc(N3CCCC3)c2S(=O)(=O)N1Cc1cccc(F)c1	·	·	·	·	-0.4
O=C(N[C@H](C(=O)N1CCC[C@H]1C(=O)NC1CCCC1)C1CCCCC1)c1ccc(Cl)cc1Cl	·	·	·	·	0.1
CCN1CCN(C(=O)CS(=O)(=O)Cc2nc(-c3cccc(OC)c3)oc2C)CC1	-4.2	6.4	-0.2	-3.7	-1.4
COc1cccc(-n2c(SCC(N)=O)nnc2-c2c[nH]c3ccccc23)c1	0.3	-4.1	11.4*	1.9	-0.1
O=c1[nH]c(Nc2ccc(F)cc2)cc2ccccc12	0.8	1.6	16.8*	4.5	0.0
CC[n+]1c(/C=C/N(C)c2ccccc2)oc2ccccc21	-9.4	-3.8	0.2	-13.5	4.7*
COc1cccc(CNC(=O)[C@H]2CCCN2C(=O)C2CCCN2C(=O)c2ccc(OC)c(F)c2)c1 (some centres undefined)	·	·	·	·	1.0
CC(C)c1cc(N=NC(N)=O)cc(C(C)C)c1O	-5.6	-3.8	-0.5	-14.9	4.6*
Cc1[nH]c2ccccc2c1CC(=O)Nc1ccc(Nc2cccnc2)c(-c2cc(F)cc(F)c2)c1	·	·	·	·	1.7
CSc1nc2c(=O)[nH]cnc2s1	·	·	·	·	-0.2
CN(C)CCCOc1ccc(Cl)cc1Br	-1.1	-2.3	5.9*	4.3	0.5
NC(=O)COc1c(-c2ccco2)oc2ccccc2c1=O	-8.3	2.3	-1.7	-9.0	4.6*
SMILES	MsrA act	proCasp3 act	TbMetRS inhib	procasp7 counter	MsrA inh
Cc1cc2c(nc1C)CCCN2S(=O)(=O)c1ccc(F)cc1	·	·	·	·	0.0
COc1cc(C(=O)N/C(=C\c2cn(C)c3ccccc23)C(=O)NCCCO)cc(OC)c1OC	-10.5	8.9	-0.9	0.5	4.7*
O=C(Nc1cccc(Cl)c1)NN(c1ccccc1)C1CCS(=O)(=O)C1 (centres undefined)	·	·	·	·	-0.2
CCN(C(=O)CN1C(=O)S/C(=C\C=C\c2ccccc2)C1=O)C1CCS(=O)(=O)C1 (centres undefined)	-6.3	0.5	-0.7	1.5	4.6*
CC(C)(C)C(=O)c1c(N)[nH]c(C(=O)c2ccccc2)c1-c1ccccc1	·	·	·	·	-0.2
Cc1ccc(S(=O)(=O)Nc2ccccc2C(=O)Nc2nc(-c3ccc(F)cc3)cs2)cc1	-4.1	4.3	-0.3	3.6	-0.2
CCN(CC)c1ccc(N=Cc2ccc(N(CC)CC)cc2O)cc1	1.4	-15.8	0.0	-25.2	4.6*
CCOC(=O)c1csc(N)n1	-4.0	1.2	0.2	13.4	-2.7
CCOC(=O)C1CCN(c2cc(C)nc3cc(-c4cccc(F)c4)nn23)CC1	-1.8	26.1*	-0.5	30.6*	-0.3
CC1COc2c(N3CCN(C)CC3)c(F)cc3c(=O)c(C(=O)O)cn1c23 (centres undefined)	8.8*	-5.4	0.0	6.7	1.9
COC(=O)[C@]12C[C@H](CC(=O)NCC34CC5CC(CC(C5)C3)C4)C(=O)N(CCC3=CCCCC3)C1=C[C@H](COCc1ccccc1)O[C@@H]2C	·	·	·	·	0.5
NC(=S)N=Nc1c(O)n(CCCl)c2ccccc12	-2.0	5.6	0.2	-1.8	4.6*
CN1CCN(CC(=O)Nc2ccccc2[N+](=O)[O-])CC1	-4.7	0.9	0.2	-5.8	-0.1
CC(C)Sc1nc(C(F)(F)F)cc(=O)n1-c1ccccc1	13.6*	3.9	0.3	-6.0	0.5
Cc1cc(NC(=O)Cc2c(C)[nH]c3ccccc23)ccc1Oc1cccnc1	·	·	·	·	1.4
O=C1N/C(=C\c2ccc(O)cc2)C(=O)c2ccccc21	-3.5	5.1	7.8*	-6.7	·
COC(=O)C1=C(C)N(C)C(=NCc2ccc(OC)cc2)NC1c1ccc(C(F)(F)F)cc1 (centres undefined)	·	·	·	·	-0.2
CCS(=O)(=O)N(C)C[C@@H]1OCc2ccccc2-c2c(n(C)c3ccccc23)C(=O)N([C@H](C)CO)C[C@@H]1C	·	·	·	·	0.8
Cc1cc(C(=O)Nc2cccc([N+](=O)[O-])c2C)cs1	-3.0	-0.6	-0.1	0.2	0.9
CCCCNc1ccc2c(c1)OC[C@@H](Cc1ccccc1)NS2(=O)=O	·	·	·	·	0.7
CCOC(=O)N1CCC(Nc2c(Nc3cccc(CC)c3)c(=O)c2=O)CC1	-2.9	9.2	0.7	8.2	4.6*
CCN1CCN(C2=C(NS(=O)(=O)c3ccccc3)C(=O)c3ccccc3C2=O)CC1	6.5	6.3	-0.4	-1.8	-0.1
CN(c1cccnc1)c1ccc(NC(=O)Cc2cn(Cc3ccccc3)c3ccccc23)cc1Br	·	·	·	·	0.4
COc1cc(C2C3=C(CCCC3=O)Nc3[nH]n(-c4ccccc4)c(=O)c32)ccc1OC(C)=O (centres undefined)	-3.5	-5.8	-0.7	-1.2	4.6*
O=C(N[C@H](Cc1ccccc1)C(=O)NCc1ccccn1)[C@H]1O[C@@H](n2ccc(=O)[nH]c2=O)[C@H](O)[C@@H]1O	·	·	·	·	-1.1
Cc1cc2nc(N)sc2cc1[N+](=O)[O-]	-2.4	-3.4	0.3	7.8	5.2*
COc1ccc(SC[C@H](C)CN2CC[C@H](C(C)(C)C)CCC2=O)cc1	1.7	-1.6	-0.3	-3.7	0.3
COc1ccc(C=NNC(=S)NN=Cc2ccc(OC)c(OC)c2)cc1OC	1.2	·	-0.4	·	5.7*
Cc1cc(C)n(CCC(=O)N/N=C/c2ccc(O)cc2)n1	-3.9	1.7	-0.6	-3.0	1.0
CCOc1ccc(C(=O)Nc2cc(-c3nc4ccccc4[nH]3)ccc2C)cc1[N+](=O)[O-]	-9.3	-0.3	13.5*	9.6	1.3
